Measurements from ChEMBL document CHEMBL4842360, “Discovery of a Bicyclic Peptidyl Pan-Ras Inhibitor” (J Med Chem, 2021).
Active and inactive are the calls of the source. The rule behind the calls is not given here. Numbered stars: 1 amine (or outer) side, 2 acyl side, 3 side chain; on linkers, the order of the positions; unused ones are H or OH. Bridge positions count the residues as written; N and C are the ends. Square brackets hold non-standard residues; d marks the D form. Peptide text beside a SMILES is read from it. Trimesoyl = O=C(c1cc(C(=O)[*:2])cc(C(=O)[*:3])c1)[*:1]; d2Nal = N[C@H](Cc1ccc2ccccc2c1)C(=O)O; Phg = N[C@H](C(=O)O)c1ccccc1; Orn = NCCC[C@H](N)C(=O)O; Dap = NC[C@H](N)C(=O)O

Legend:
[1] = test system: NCI-H358; test: Induction of apoptosis in human NCI-H358 cells assessed as necrotic cells at 1 uM incubated for 24 hrs by Alexa Fluor 488 annexin V/propidium iodide staining based assay (reference value: 0.699%); assay type: functional
[2] = test system: NIH3T3; test: Cytotoxicity against mouse NIH3T3 cells incubated for 96 hrs by CellTiter-Glo2 assay; assay type: cell-based; conditions: NIH3T3, 96 h
Procedure, shortened: (§1)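 Cells plated at 5,000/well, grown overnight, then exposed to serially diluted peptide (0–40 μM) in medium with 10% FBS for 96 h at 37 °C, 5% CO2. Viability read by CellTiter-Glo 2.0 luminescence after 15 min at RT.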

[3] = Drug distribution in human NCI-H358 cells assessed as diffuse fluorescence throughout the entire cell volume at 5 uM incubated for 2 hrs by live-cell confocal microscopy; assay type: ADME, cell-based; conditions: nci-h358, 2 h
Procedure, shortened: (§2)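 HeLa, H358 or A549 cells treated with 5 μM fluorescein-labeled peptide for 2 h, then imaged by live-cell confocal microscopy for intracellular fluorescence pattern.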

[4] = Drug distribution in human NCI-H358 cells assessed as accumulation in plasma membrane at 5 uM incubated for 2 hrs by live-cell confocal microscopy; assay type: ADME, cell membranes; conditions: nci-h358, 2 h; procedure, shortened: as §2
[5] = Antiproliferative activity against human NCI-H1915 cells harboring HRas Q61L mutant incubated for 96 hrs by CellTiter-Glo2 assay; assay type: functional, cell-based; conditions: NCI-H1915, Lung; procedure, shortened: as §1
[6] = test system: NCI-H358; test: Induction of apoptosis in human NCI-H358 cells assessed as live cells at 10 uM incubated for 24 hrs by Alexa Fluor 488 annexin V/propidium iodide staining based assay (reference value: 87%); assay type: functional
[7] = Drug distribution in human HeLa cells assessed as fluorescent puncta in cytoplasmic region at 5 uM incubated for 2 hrs by live-cell confocal microscopy; assay type: ADME, cell-based; procedure, shortened: as §2
[8] = test system: NCI-H358; test: Induction of apoptosis in human NCI-H358 cells assessed as necrotic cells at 5 uM incubated for 24 hrs by Alexa Fluor 488 annexin V/propidium iodide staining based assay (reference value: 0.699%); assay type: functional
[9] = test system: A549; test: Antitumor activity against human A549 cells xenografted in mouse assessed as average tumor volume at 5 mg/kg, iv administered for 9 days measured every other day (reference value: 100 mm3); assay type: functional; conditions: time 9 day
Procedure, shortened: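 Nude mice given ~1.5 million A549 cells subcutaneously. Once tumors reached ~40 mm3, groups of n = 6 received peptide at 1 or 5 mg/kg/day or PBS vehicle by tail-vein injection for 9 days. Tumor volume was tracked, and tumors were weighed at harvest.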

[10] = test system: DLD-1; test: Antiproliferative activity against human DLD-1 cells harboring KRAS G13D mutant incubated for 96 hrs by CellTiter-Glo2 assay; assay type: functional, cell-based; conditions: DLD-1, 96 h; procedure, shortened: as §1
[11] = test system: NCI-H358; test: Induction of apoptosis in human NCI-H358 cells assessed as early apoptotic cells at 1 uM incubated for 24 hrs by Alexa Fluor 488 annexin V/propidium iodide staining based assay (reference value: 3.05%); assay type: functional
[12] = Drug distribution in human NCI-H358 cells assessed as fluorescent puncta in cytoplasmic region at 5 uM incubated for 2 hrs by live-cell confocal microscopy; assay type: ADME, cell-based; conditions: nci-h358, 2 h; procedure, shortened: as §2
[13] = test system: HEK-293T; test: Cytotoxicity against HEK293T cells incubated for 96 hrs by CellTiter-Glo2 assay; assay type: cell-based; conditions: Homo sapiens; procedure, shortened: as §1
[14] = test system: A549; test: Antitumor activity against human A549 cells xenografted in mouse assessed as reduction in ERK phosphorylation at 1 to 5 mg/kg, iv administered for 9 days measured every other day by immunohistochemical staining method; assay type: functional, organism-based; conditions: dose 1-5 mg/kg, time 9.0 day
[15] = test system: NCI-H358; test: Induction of apoptosis in human NCI-H358 cells assessed as early apoptotic cells at 10 uM incubated for 24 hrs by Alexa Fluor 488 annexin V/propidium iodide staining based assay (reference value: 3.05%); assay type: functional
[16] = test system: A549; test: Antiproliferative activity against human A549 cells harboring KRAS G12S mutant incubated for 96 hrs by CellTiter-Glo2 assay; assay type: functional, cell-based; conditions: A549, 96 h; procedure, shortened: as §1
[17] = organism: Homo sapiens; test: Binding affinity to glutathione-S-transferase (unknown origin)
Procedure, shortened: (§3)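 Fluorescein-labeled peptide (100 nM) incubated 1 h at RT with varying concentrations of control protein (BSA, GST-RBD, PNP, PTP1B or MDM2). KD derived from fluorescence polarization titration curves.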

[18] = target: T1, Purine nucleoside phosphorylase (Homo sapiens) (UniProt P00491); test: Binding affinity to purine nucleoside phosphorylase (unknown origin); procedure, shortened: as §3
T1 sequence (whole entry): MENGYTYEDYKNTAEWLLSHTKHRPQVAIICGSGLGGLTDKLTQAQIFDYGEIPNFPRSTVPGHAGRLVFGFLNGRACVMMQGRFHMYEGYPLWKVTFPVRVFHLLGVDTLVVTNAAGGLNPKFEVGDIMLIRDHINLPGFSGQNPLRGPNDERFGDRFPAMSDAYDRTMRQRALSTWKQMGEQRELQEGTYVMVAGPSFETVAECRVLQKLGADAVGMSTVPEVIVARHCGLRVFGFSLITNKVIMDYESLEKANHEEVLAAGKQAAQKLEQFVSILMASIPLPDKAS

[19] = test system: NCI-H358; test: Induction of apoptosis in human NCI-H358 cells assessed as live cells at 1 uM incubated for 24 hrs by Alexa Fluor 488 annexin V/propidium iodide staining based assay (reference value: 87%); assay type: functional
[20] = test system: NCI-H358; test: Induction of apoptosis in human NCI-H358 cells assessed as late apoptotic cells at 1 uM incubated for 24 hrs by Alexa Fluor 488 annexin V/propidium iodide staining based assay (reference value: […]); assay type: functional
[21] = Drug distribution in human A549 cells assessed as diffuse fluorescence throughout the entire cell volume at 5 uM incubated for 2 hrs by live-cell confocal microscopy; assay type: ADME, cell-based; conditions: a549, 2 h; procedure, shortened: as §2
[22] = Drug distribution in human HeLa cells assessed as diffuse fluorescence throughout the entire cell volume at 5 uM incubated for 2 hrs by live-cell confocal microscopy; assay type: ADME, cell-based; procedure, shortened: as §2
[23] = test system: NCI-H358; test: Induction of apoptosis in human NCI-H358 cells assessed as late apoptotic cells at 5 uM incubated for 24 hrs by Alexa Fluor 488 annexin V/propidium iodide staining based assay (reference value: […]); assay type: functional
[24] = test system: NCI-H358; test: Induction of membrane disruption in human H358 cells assessed as LDH release up to 20 uM incubated for 45 mins by absorbance method; assay type: functional, cell-based; conditions: dose microM <=20, time […]
[25] = Drug distribution in human A549 cells assessed as accumulation in plasma membrane at 5 uM incubated for 2 hrs by live-cell confocal microscopy; assay type: ADME, cell membranes; conditions: a549, 2 h; procedure, shortened: as §2
[26] = Drug distribution in human A549 cells assessed as fluorescent puncta in cytoplasmic region at 5 uM incubated for 2 hrs by live-cell confocal microscopy; assay type: ADME, cell-based; conditions: a549, 2 h; procedure, shortened: as §2
[27] = test system: NCI-H358; test: Antitumor activity against human NCI-H358 cells xenografted in mouse assessed as suppression of tumor growth at 5 mg/kg, iv administered for 9 days measured every other day; assay type: functional, organism-based; conditions: time 9.0 day
Procedure, shortened: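 H358 xenograft in mice; peptide given daily at 5 mg/kg i.v. for 9 days, with tumor growth followed over that period.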

[28] = test system: NCI-H358; test: Induction of apoptosis in human NCI-H358 cells assessed as necrotic cells at 10 uM incubated for 24 hrs by Alexa Fluor 488 annexin V/propidium iodide staining based assay (reference value: 0.699%); assay type: functional
[29] = test system: NCI-H358; test: Induction of apoptosis in human NCI-H358 cells assessed as live cells at 5 uM incubated for 24 hrs by Alexa Fluor 488 annexin V/propidium iodide staining based assay (reference value: 87%); assay type: functional

With C[C@@H](NC(=O)[C@H](Cc1ccccc1)NC(=O)[C@@H](CCCNC(=N)N)NC(=O)[C@H](CCCN)NC(=O)[C@@H]1CNC(=O)c2cc3cc(c2)C(=O)N[C@H](Cc2ccc4ccccc4c2)C(=O)N[C@@H](CO)C(=O)N[C@@H](CC(N)=O)C(=O)N[C@H](Cc2ccc4ccccc4c2)C(=O)N[C@@H](c2ccccc2)C(=O)N[C@@H](CCCCNC3=O)C(=O)N[C@H](Cc2ccccc2)C(=O)N[C@@H](CCC(N)=O)C(=O)N[C@H](CCCNC(=N)N)C(=O)N[C@@H](CCCNC(=N)N)C(=O)N1)C(N)=O ([d2Nal]SN[d2Nal][Phg]K[dF]Q[dR]R[Dap][Orn][dR]F[dA]-NH2; linker N-6-11 via Trimesoyl) the Activity [1] was 0.226%, the EC50 [2] was at least 20 µM and the Drug uptake [3] was “Active”. For the same compound, the Drug uptake [4] was “Active”, the EC50 [5] was 6.8 µM and the Activity [6] was 15.4%. For the same compound, the Drug uptake [7] was “Active”, the Activity [8] was 1.14% and the Activity [9] was 35 mm3. For the same compound, the EC50 [10] was 4.9 µM, the Activity [11] was 3.13% and the Drug uptake [12] was “Active”. For the same compound, the EC50 [13] was at least 20 µM, the Activity [14] was “Active” and the Activity [15] was 4.11%. The EC50 [16] was 0.5 µM, the Activity [17] was “inactive” and the Activity [18] was “inactive”. The Activity [19] was 87.7%, the Activity [20] was 8.91% and the Drug uptake [21] was “Active”. For the same compound, the Drug uptake [22] was “Active”, the Activity [23] was 29.1% and the Activity [24] was “inactive”. The Drug uptake [25] was “Active”, the Drug uptake [26] was “Active” and the Activity [27] was “Active”. It also gave an Activity [28] of 0.493% and an Activity [29] of 55.1%.
